In assay [1] the test system is Rattus norvegicus. The assay is described as follows: Effect on intestinal calcium transport in weanling Sprague-Dawley rat assessed as ratio of serosal to mucosal calcium level at 7020 pmol/day, ip administered for 4 consecutive days measured 24 hrs after last dose by everted gut sac method. The class given is functional. The method, boiled down: (§1)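 Same rats and regimen: low/normal Ca diet cycling, then four i.p. doses about 24 h apart during the final 0.02% Ca week. First 10 cm of intestine taken 24 h after the last dose; Ca transport measured by everted gut sac.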

Assay [2] deals with T1, Vitamin D3 receptor (Rattus norvegicus, UniProt P13053).
T1 sequence (P13053 whole entry): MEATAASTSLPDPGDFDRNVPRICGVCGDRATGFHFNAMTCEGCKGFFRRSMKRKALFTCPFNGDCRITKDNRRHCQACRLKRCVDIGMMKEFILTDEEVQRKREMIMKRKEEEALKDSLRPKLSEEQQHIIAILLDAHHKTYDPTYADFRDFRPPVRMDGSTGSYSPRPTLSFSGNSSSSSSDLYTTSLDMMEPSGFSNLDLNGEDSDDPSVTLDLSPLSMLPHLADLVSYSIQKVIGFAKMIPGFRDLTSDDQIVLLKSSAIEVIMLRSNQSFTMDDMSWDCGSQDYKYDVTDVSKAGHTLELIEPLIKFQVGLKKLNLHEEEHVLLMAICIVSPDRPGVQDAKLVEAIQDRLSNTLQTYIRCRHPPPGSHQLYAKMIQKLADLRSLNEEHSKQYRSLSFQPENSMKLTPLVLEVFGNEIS
The assay is described as follows: Displacement of radiolabeled 1-alpha,25-(OH)2D3 from rat recombinant full length VDR.

Assay [3] concerns the target T2, Vitamin D3 receptor (Rattus norvegicus) (UniProt P13053).
T2 sequence (whole entry): T1 sequence (P13053 whole entry)
The assay is described as follows: Ratio of compound Ki to [3H]1-alpha,25-(OH)2D3 Ki for rat recombinant full length VDR.

For assay [4], the system named is HL-60. Kind of assay: Induction of differentiation of human HL60 promyelocytes into monocytes after 4 days by NBT reduction assay. It counts as functional, cell-based. Conditions: HL-60, 96 h.
The test system of assay [5] is HL-60. Kind of assay: Ratio of compound ED50 to [3H]1-alpha,25-(OH)2D3 ED50 for induction of differentiation of human HL60 promyelocytes into monocytes after 4 days by NBT reduction assay. It counts as functional.
In assay [6] the target is T1, Vitamin D3 receptor. Kind of assay: Activity at VDR in rat osteosarcoma cells assessed as induction of 24-hydroxylase reporter gene transcription by luciferase reporter gene assay. It counts as cell-based. Put shortly: (§2)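 Rat osteosarcoma cells stably transfected with a 24-hydroxylase gene reporter plasmid; luciferase read-out. EC50 from dose–response curves = concentration raising luciferase activity by 50%. Ratio = average of analog EC50 over 1α,25-(OH)2D3 EC50. Duplicates on at least two separate occasions.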

Assay [7] has as its target T2, Vitamin D3 receptor (Rattus norvegicus). The assay is described as follows: Ratio of compound EC50 to [3H]1-alpha,25-(OH)2D3 EC50 for VDR in rat osteosarcoma cells by 24-hydroxylase gene transcriptional activation assay. It counts as cell-based. Put shortly:
as §2

In assay [8] the test system is Rattus norvegicus. Kind of assay: Effect on bone calcium mobilization in weanling Sprague-Dawley rat assessed as serum calcium level at 87 pmol/day, ip administered for 4 consecutive days measured 24 hrs after last dose. The class given is functional. The method, boiled down: (§3)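 Male weanling rats fed 0.47% Ca + AEK oil for 1 wk, then 0.02% Ca for 3 wk, then 0.47% Ca for 1 wk, then 0.02% Ca for 2 wk. Dosing during the final low-Ca week: four i.p. doses about 24 h apart. Serum Ca measured on blood from severed neck 24 h after the last dose; statistics applied.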

The test system of assay [9] is Rattus norvegicus. The assay is described as follows: Effect on bone calcium mobilization in weanling Sprague-Dawley rat assessed as serum calcium level at 260 pmol/day, ip administered for 4 consecutive days measured 24 hrs after last dose. It counts as functional. Put shortly: as §3
Assay [10] deals with Rattus norvegicus. The assay is described as follows: Effect on bone calcium mobilization in weanling Sprague-Dawley rat assessed as serum calcium level at 2340 pmol/day, ip administered for 4 consecutive days measured 24 hrs after last dose. The class given is functional. Put shortly: as §3
The subject of assay [11] is Rattus norvegicus. The assay is described as follows: Effect on bone calcium mobilization in weanling Sprague-Dawley rat assessed as serum calcium level at 7020 pmol/day, ip administered for 4 consecutive days measured 24 hrs after last dose. The class given is functional. The method, boiled down:
as §3

Assay [12] has as its system Rattus norvegicus. Kind of assay: Effect on intestinal calcium transport in weanling Sprague-Dawley rat assessed as ratio of serosal to mucosal calcium level at 87 pmol/day, ip administered for 4 consecutive days measured 24 hrs after last dose by everted gut sac method. It counts as functional. The method, boiled down: as §1
The subject of assay [13] is Rattus norvegicus. Kind of assay: Effect on intestinal calcium transport in weanling Sprague-Dawley rat assessed as ratio of serosal to mucosal calcium level at 260 pmol/day, ip administered for 4 consecutive days measured 24 hrs after last dose by everted gut sac method. The class given is functional. Put shortly: as §1
The test system of assay [14] is Rattus norvegicus. The assay is described as follows: Effect on intestinal calcium transport in weanling Sprague-Dawley rat assessed as ratio of serosal to mucosal calcium level at 2340 pmol/day, ip administered for 4 consecutive days measured 24 hrs after last dose by everted gut sac method. The class given is functional. Put shortly:
as §1

Assay [15] concerns Rattus norvegicus. Kind of assay: Effect on bone calcium mobilization in weanling Sprague-Dawley rat assessed as serum calcium level at 780 pmol/day, ip administered for 4 consecutive days measured 24 hrs after last dose. The class given is functional. Put shortly: as §3
The test system of assay [16] is Rattus norvegicus. The assay is described as follows: Effect on intestinal calcium transport in weanling Sprague-Dawley rat assessed as ratio of serosal to mucosal calcium level at 780 pmol/day, ip administered for 4 consecutive days measured 24 hrs after last dose by everted gut sac method. The class given is functional. Put shortly: as §1

The text below walks through data of ChEMBL document CHEMBL1152659, “Removal of the 20-methyl group from 2-methylene-19-nor-(20S)-1alpha,25-dihydroxyvitamin D(3) (2MD) selectively eliminates bone calcium mobilization activity” (Bioorg Med Chem, 2009).

The structures appear in SMILES notation.

For `C=C1[C@H](O)CC(=C/C=C2\CCC[C@@H]3[C@@H](CCCCC(C)(C)O)CC[C@@H]23)C[C@H]1O`, the Ratio with Rattus norvegicus [1] amounted to 11.4; in the assay with Rattus norvegicus [12], 7.2; with Rattus norvegicus [13], 2.3; with Rattus norvegicus [14], 7.5. Besides, the Ki at Vitamin D3 receptor [2] was 100 pM. Besides, the Ratio Ki in [3] stood at 1. Besides, the EC50 in the assay on HL-60 [4] worked out at 300 pM; on Vitamin D3 receptor [6], 60 pM. Moreover, the “Ratio ED50” value with HL-60 [5] stood at 0.15. Further, in assay [7], the Ratio EC50 stood at 0.2. Moreover, the Activity in the assay on Rattus norvegicus [8] was 4 mg/dL; with Rattus norvegicus [9], 4.3 mg/dL; with Rattus norvegicus [10] it was 6.1 mg/dL; with Rattus norvegicus [11], 6.5 mg/dL.
Regarding `C=C1[C@H](O)CC(=C/C=C2\CCC[C@]3(C)[C@@H]([C@@H](C)CCCC(C)(C)O)CC[C@@H]23)C[C@H]1O` [DP001], the Activity in the assay on Rattus norvegicus [8] was 8.4 mg/dL; in the assay on Rattus norvegicus [9] it was 9.3 mg/dL; in the assay on Rattus norvegicus [15], 11.1 mg/dL. For the same molecule, the Ratio was 12.3 with Rattus norvegicus [12], 11.4 with Rattus norvegicus [13] and 10.9 in the assay with Rattus norvegicus [16].
In the case of `C=C1/C(=C\C=C2/CCC[C@]3(C)[C@@H]([C@H](C)CCCC(C)(C)O)CC[C@@H]23)C[C@@H](O)C[C@@H]1O` [CALCITRIOL], the Activity in the assay on Rattus norvegicus [8] is 4.6 mg/dL; in the assay on Rattus norvegicus [9], 5 mg/dL; with Rattus norvegicus [15], 5.3 mg/dL; with Rattus norvegicus [10], 6.9 mg/dL.
Take `C=C1[C@H](O)CC(=C/C=C2\CCC[C@@H]3[C@@H]([C@@H](C)CCCC(C)(C)O)CC[C@@H]23)C[C@H]1O`: the Ratio was determined as 14.5 in the assay with Rattus norvegicus [1], 8.4 in the assay with Rattus norvegicus [13], 10 with Rattus norvegicus [16] and 8.5 with Rattus norvegicus [14]. Moreover, on Vitamin D3 receptor [2], the Ki is 20 pM. Further, the Ratio Ki in assay [3] worked out at 0.2. The EC50 in the assay on HL-60 [4] was found to be 400 pM; on Vitamin D3 receptor [6], 20 pM. Also, the “Ratio ED50” value with HL-60 [5] is recorded as 0.2. In assay [7], the Ratio EC50 worked out at 0.07. For the same molecule, the Activity came to 5.7 in the assay on Rattus norvegicus [9], 6.6 mg/dL in the assay with Rattus norvegicus [15], 7.8 mg/dL with Rattus norvegicus [10] and 8.7 mg/dL in the assay on Rattus norvegicus [11].
As for `C=C1[C@H](O)CC(=C/C=C2\CCC[C@]3(C)[C@@H](CCCCC(C)(C)O)CC[C@@H]23)C[C@H]1O`, the Ratio in the assay on Rattus norvegicus [1] is given as 7.8; in the assay with Rattus norvegicus [12] it was 5.6; in the assay with Rattus norvegicus [13], 7.4; with Rattus norvegicus [16], 10.2; in the assay with Rattus norvegicus [14], 8.8. For the same molecule, the Ki on Vitamin D3 receptor [2] is 200 pM. Besides, in assay [3], the Ratio Ki turned out to be 2. The EC50 with HL-60 [4] and at Vitamin D3 receptor [6] was 200 pM throughout. Also, in the assay on HL-60 [5], the “Ratio ED50” value was determined as 0.35. The Ratio EC50 in assay [7] turned out to be 0.67. Further, the Activity in the assay with Rattus norvegicus [8] turned out to be 4.3 mg/dL; in the assay with Rattus norvegicus [9], 4.6 mg/dL; with Rattus norvegicus [15] it was 4.9 mg/dL; in the assay with Rattus norvegicus [10] it was 5.3 mg/dL; with Rattus norvegicus [11], 5.1 mg/dL.
